Legend:
[1] = system: Jurkat; experiment: Cytotoxicity against human Jurkat cells assessed as induction of cell death after 48 hrs by MTT assay; assay type: functional, cell-based
Outline: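 Jurkat T cells grown in RPMI 1640 with 10% heat-inactivated FCS, 10 mM HEPES, penicillin/streptomycin at 37 °C, 5% CO₂. Seeded at 2 × 10⁴ per well. Compounds or 0.3% DMSO vehicle added for 48 h. MTT then added until blue staining, cells lysed overnight in 10% SDS/20 mM HCl, absorbance read at 570 nm. Three to four independent experiments.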

[2] = target: T1, Polyunsaturated fatty acid 5-lipoxygenase (Homo sapiens, UniProt P09917); experiment: Inhibition of recombinant human 5-LO expressed in Escherichia coli BL21 using arachidonic acid as substrate assessed as formation of all-trans isomer of LTB4, 5-H(P)ETE preincubated for 5 to 10 mins followed by substrate addition measured after 10 mins by HPLC analysis
T1 sequence (P09917 whole entry): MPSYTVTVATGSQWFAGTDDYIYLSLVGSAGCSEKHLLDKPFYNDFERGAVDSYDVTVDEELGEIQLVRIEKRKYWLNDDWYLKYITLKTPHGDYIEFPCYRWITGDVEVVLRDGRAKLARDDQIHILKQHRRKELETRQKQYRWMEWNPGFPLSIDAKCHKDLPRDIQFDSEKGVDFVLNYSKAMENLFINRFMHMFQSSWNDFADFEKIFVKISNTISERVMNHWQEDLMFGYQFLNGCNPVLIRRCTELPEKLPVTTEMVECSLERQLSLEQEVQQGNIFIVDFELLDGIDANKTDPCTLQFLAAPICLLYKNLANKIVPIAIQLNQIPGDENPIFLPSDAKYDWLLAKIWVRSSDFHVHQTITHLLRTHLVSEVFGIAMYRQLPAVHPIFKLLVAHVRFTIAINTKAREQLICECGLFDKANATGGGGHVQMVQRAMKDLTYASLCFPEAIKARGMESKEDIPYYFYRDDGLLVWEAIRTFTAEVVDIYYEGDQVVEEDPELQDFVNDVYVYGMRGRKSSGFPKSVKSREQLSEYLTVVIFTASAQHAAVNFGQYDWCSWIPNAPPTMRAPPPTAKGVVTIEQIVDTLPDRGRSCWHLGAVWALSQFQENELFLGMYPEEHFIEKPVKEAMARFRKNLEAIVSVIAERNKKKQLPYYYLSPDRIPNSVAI

[3] = target: T2, Prostaglandin E synthase (Homo sapiens, UniProt O14684); experiment: Inhibition of mPGES-1 in microsomal membranes isolated from interleukin-1beta-stimulated human A549 cells using PGH2 as substrate assessed as PGE2 formation preincubated for 15 mins followed by substrate addition measured after 1 min by RP-HPLC analysis; assay type: cell membranes
T2 sequence (O14684 whole entry): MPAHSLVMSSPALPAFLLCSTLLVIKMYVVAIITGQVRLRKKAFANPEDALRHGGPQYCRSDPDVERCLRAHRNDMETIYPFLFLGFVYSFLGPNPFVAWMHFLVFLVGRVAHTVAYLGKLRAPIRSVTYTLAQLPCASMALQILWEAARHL
Outline: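 A549 cells kept 16 h in DMEM with 2% FCS, then 1 ng/ml IL-1β for 72 h. Cells homogenized and sonicated, microsomes obtained by centrifugation at 10,000 × g then 174,000 × g. Microsomes in 0.1 M potassium phosphate pH 7.4 with 2.5 mM glutathione, preincubated 15 min with compound or 0.3% DMSO. 20 µM PGH₂ (final) for 1 min at 4 °C. Stopped with FeCl₂/citric acid containing 11β-PGE₂, solid-phase extraction, RP-HPLC with UV at 195 nm.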

[4] = target: T1, Polyunsaturated fatty acid 5-lipoxygenase; experiment: Inhibition of 5-LO in ionophore A23187-stimulated human PMNL using arachidonic acid as substrate assessed as formation of LTB4, 5(S),12(S)-DiHETE, 5-H(p)ETE preincubated for 15 mins followed by substrate and ionophore addition measured after 10 mins by HPLC analysis
[5] = target: T3, Polyunsaturated fatty acid 5-lipoxygenase (Homo sapiens) (UniProt P09917); experiment: Inhibition of recombinant human 5-LO expressed in Escherichia coli BL21 using arachidonic acid as substrate assessed as remaining activity at 10 uM preincubated for 5 to 10 mins followed by substrate addition measured after 10 mins by HPLC analysis relative to control
T3 sequence (whole entry): T1 sequence (P09917 whole entry)
Outline: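 5-LO expressed in E. coli BL21 from pT3-5-LO plasmid at 37 °C, then partially purified. Enzyme with compound held 5–10 min at 4 °C, prewarmed 30 s at 37 °C. Reaction started with 2 mM CaCl₂ plus 20 µM AA, stopped after 10 min at 37 °C with ice-cold methanol. All-trans LTB₄ isomers and 5-H(P)ETE quantified by HPLC. BWA4C used as control.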

[6] = target: T3, Polyunsaturated fatty acid 5-lipoxygenase (Homo sapiens); experiment: Inhibition of 5-LO in ionophore A23187-stimulated human PMNL using arachidonic acid as substrate assessed as remaining activity at 10 uM preincubated for 15 mins followed by substrate and ionophore addition measured after 10 mins by HPLC analysis relative to control
Outline: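 Human PMNL isolated by dextran sedimentation, density-gradient centrifugation and hypotonic erythrocyte lysis. 5 × 10⁶ cells/ml in PBS pH 7.4 with 1 mg/ml glucose and 1 mM CaCl₂. Compounds preincubated 15 min at 37 °C, then ionophore A23187 plus 20 µM AA for 10 min at 37 °C. Stopped with methanol/HCl, PGB₁ internal standard. 5-LO metabolites analysed by HPLC. BWA4C used as control.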

SMILES	EC50 [1]	IC50 [2]	IC50 [3]	IC50 [4]	Activity [5]	Activity [6]
CC(C)CC(=O)c1c(O)c(C(CC(C)C)C2=C(O)C(C)(C)C(=O)C(C)(C)C2=O)c(O)c(C(CC(C)C)C2=C(O)C(C)(C)C(=O)C(C)(C)C2=O)c1O (configuration not stated)	19.2 µM	2.7 µM	0.22 µM	0.66 µM		
CCCCCC(=O)c1c(O)c(C(CC(C)C)C2=C(O)CC(C)(C)CC2=O)c(O)c(C(CC(C)C)C2=C(O)CC(C)(C)CC2=O)c1O (configuration not stated)	13.1 µM	2.9 µM	0.81 µM	7.3 µM		
CC(C)C(=O)c1c(O)c([C@@H](C2=C(O)C(C)(C)C(=O)C(C)(C)C2=O)C(C)C)c(O)c2c1OC1=C(C(=O)C(C)(C)C(=O)C1(C)C)[C@@H]2C(C)C	3.4 µM	> 10 µM	0.49 µM	0.98 µM	82.3%	
CC(C)CC(=O)c1c(O)c(C(C2=C(O)c3ccccc3C2=O)c2ccccc2)c(O)c(C(C2=C(O)c3ccccc3C2=O)c2ccccc2)c1O (configuration not stated)	> 30 µM	1.2 µM	0.65 µM	2.1 µM		
CC(C)C(C1=C(O)CC(C)(C)CC1=O)c1c(O)c(C(=O)c2ccccc2)c(O)c(C(C2=C(O)CC(C)(C)CC2=O)C(C)C)c1O (configuration not stated)	4.4 µM	8.6 µM	3.5 µM	> 10 µM		66.1%
CCCCCC(=O)c1c(O)c(C(C2=C(O)CC(C)(C)CC2=O)C(C)C)c(O)c(C(C2=C(O)CC(C)(C)CC2=O)C(C)C)c1O (configuration not stated)	3.7 µM	> 10 µM	0.57 µM	2.7 µM	68.7%	
CC(C)CC(C1=C(O)C(C)(C)C(=O)C(C)(C)C1=O)c1c(O)c(C(=O)C(C)C)c(O)c(C(CC(C)C)C2=C(O)C(C)(C)C(=O)C(C)(C)C2=O)c1O (configuration not stated)	12.2 µM	4.8 µM	0.29 µM	0.97 µM		
CCCCCC(=O)c1c(O)c(C(C2=C(O)C(C)(C)C(=O)C(C)(C)C2=O)C(C)C)c(O)c2c1OC1=C(C(=O)C(C)(C)C(=O)C1(C)C)C2C(C)C (configuration not stated)	2.5 µM	> 10 µM	0.61 µM	1.3 µM	66.7%	
CCCCCC(=O)c1c(O)c(C(C2=C(O)c3ccccc3C2=O)C(C)C)c(O)c(C(C2=C(O)c3ccccc3C2=O)C(C)C)c1O (configuration not stated)	> 30 µM	1.7 µM		1.5 µM		
CCCCCC(=O)c1c(O)cc(O)c(C(C2=C(O)C(C)(C)C(=O)C(C)(C)C2=O)C(C)C)c1O (configuration not stated)	> 30 µM	> 10 µM	0.39 µM	1.6 µM	72.8%	
CC(C)C(=O)c1c(O)cc(O)c2c1OC1=C(C(=O)C(C)(C)C(=O)C1(C)C)[C@@H]2C(C)C	8.1 µM	6.2 µM	7.9 µM	1.6 µM		
CC(C)C(C1=C(O)C(C)(C)C(=O)C(C)(C)C1=O)c1c(O)c(C(=O)c2ccccc2)c(O)c(C(C2=C(O)C(C)(C)C(=O)C(C)(C)C2=O)C(C)C)c1O (configuration not stated)	> 30 µM	> 10 µM	5 µM	> 10 µM	82.9%	69.7%
CC(C)C(=O)c1c(O)c(C(C2=C(O)c3ccccc3C2=O)c2ccccc2)c(O)c(C(C2=C(O)c3ccccc3C2=O)c2ccccc2)c1O (configuration not stated)	> 30 µM	0.73 µM	0.81 µM	1.4 µM		
CC(C)CC(=O)c1c(O)cc(O)c(C(CC(C)C)C2=C(O)C(C)(C)C(=O)C(C)(C)C2=O)c1O (configuration not stated)	> 30 µM	4.6 µM	0.64 µM	1.8 µM		
CC(C)C(=O)c1c2c(c(O)c3c1OC1=C(C(=O)C(C)(C)C(=O)C1(C)C)C3C(C)C)C(C(C)C)C1=C(O2)C(C)(C)C(=O)C(C)(C)C1=O (configuration not stated)	17.1 µM	> 10 µM	> 10 µM	> 10 µM	95%	69.5%
CC(=O)c1c(O)c(C(C2=C(O)CC(C)(C)CC2=O)C(C)C)c(O)c(C(C2=C(O)CC(C)(C)CC2=O)C(C)C)c1O (configuration not stated)	7.5 µM	> 10 µM	1.1 µM	8.1 µM	69.3%	
CCCCCC(=O)c1c(O)c([C@@H](CC(C)C)C2=C(O)C(C)(C)C(=O)C(C)(C)C2=O)c(O)c([C@H](C2=C(O)C(C)(C)C(=O)C(C)(C)C2=O)C(C)C)c1O [MYRTUCOMMULONE H]	21.9 µM	6.6 µM	0.3 µM	1.3 µM		
CCCCCC(=O)c1c(O)cc(O)c2c1OC1=C(C(=O)C(C)(C)C(=O)C1(C)C)C2C(C)C (configuration not stated)	7.4 µM	2.5 µM	6.4 µM	1.6 µM		
CC(C)C(=O)c1c(O)c(C(C2=C(O)CC(C)(C)CC2=O)C(C)C)c(O)c(C(C2=C(O)CC(C)(C)CC2=O)C(C)C)c1O (configuration not stated)	2 µM	25 µM	2.1 µM	13 µM		
CCCCCC(=O)c1c(O)c(C(CC(C)C)C2=C(O)C(C)(C)C(=O)C(C)(C)C2=O)c(O)c(C(CC(C)C)C2=C(O)C(C)(C)C(=O)C(C)(C)C2=O)c1O (configuration not stated)	23.5 µM	3.5 µM	0.24 µM	0.46 µM		
CCCCCC(=O)c1c(O)c(C(C2=C(O)c3ccccc3C2=O)c2ccccc2)c(O)c(C(C2=C(O)c3ccccc3C2=O)c2ccccc2)c1O (configuration not stated)	> 30 µM	0.46 µM	0.43 µM	0.69 µM		
CC(C)C(C1=C(O)c2ccccc2C1=O)c1c(O)c(C(=O)c2ccccc2)c(O)c(C(C2=C(O)c3ccccc3C2=O)C(C)C)c1O (configuration not stated)	> 30 µM					
O=C1C(C(c2ccccc2)c2c(O)c(C(=O)c3ccccc3)c(O)c(C(C3=C(O)c4ccccc4C3=O)c3ccccc3)c2O)=C(O)c2ccccc21 (configuration not stated)	> 30 µM	3 µM	0.48 µM	1.8 µM		
CC(C)CC(=O)c1c(O)c(C(C2=C(O)c3ccccc3C2=O)C(C)C)c(O)c(C(C2=C(O)c3ccccc3C2=O)C(C)C)c1O (configuration not stated)	> 30 µM	3.1 µM		1.3 µM		
CC(C)C(C1=C(O)CC(C)(C)CC1=O)c1c(O)c(C(C2=C(O)CC(C)(C)CC2=O)C(C)C)c(O)c(C(C2=C(O)CC(C)(C)CC2=O)C(C)C)c1O (configuration not stated)	6.2 µM	2.8 µM	0.68 µM	> 10 µM		83.5%
CCCCCC(=O)c1c(O)c([C@H](C2=C(O)C(C)(C)C(=O)C(C)(C)C2=O)C(C)C)c(O)c([C@H](C2=C(O)C(C)(C)C(=O)C(C)(C)C2=O)C(C)C)c1O [MYRTUCOMMULONE F]	2.3 µM	7.5 µM	0.6 µM	3.1 µM		
CC(C)C(=O)c1c(O)c(C(C2=C(O)c3ccccc3C2=O)C(C)C)c(O)c(C(C2=C(O)c3ccccc3C2=O)C(C)C)c1O (configuration not stated)	> 30 µM	20 µM				
CC(C)C(=O)c1c(O)cc(O)c(C(C2=C(O)C(C)(C)C(=O)C(C)(C)C2=O)C(C)C)c1O (configuration not stated)	> 30 µM	> 10 µM	0.82 µM	8.1 µM	82.5%	

Source: ChEMBL document CHEMBL3608292, “Synthesis and biological evaluation of novel myrtucommulones and structural analogues that target mPGES-1 and 5-lipoxygenase” (Eur J Med Chem, 2015)
